From ChEMBL document CHEMBL1150594, “Suberosols A-D, four new sesquiterpenes with beta-caryophyllene skeletons from a Taiwanese gorgonian coral Subergorgia suberosa” (2002)
≈ marks a conversion by molar mass, not a printed value.

Key:
Assay type in all cases: functional
Details in all cases: read-out: ED50 (the source's name)
HT-29 = assay: Cytotoxicity against human HT-29 cells by MTT assay
Procedure, shortened: (§1)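 Growth inhibition of cancer cells read by a modified MTT colorimetric method, following a previously described procedure. P-388 cells were obtained from an academic laboratory; A549 and HT-29 cells came from the American Type Culture Collection.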

P388 = assay: Cytotoxicity against mouse P388 cells by MTT assay; procedure, shortened: as §1
A549 = assay: Cytotoxicity against human A549 cells by MTT assay; procedure, shortened: as §1

C=C1CC/C=C(\C)C(=O)C[C@@H]2[C@@H]1CC2(C)C [BUDDLEDIN C]
EC50 (HT-29): 3.6 µg/mL (≈ 16.5 µM) | EC50 (P388): 4.6 µg/mL (≈ 21.1 µM) | EC50 (A549): 3.8 µg/mL (≈ 17.4 µM)

C=C1CC/C=C(/C)C(=O)C[C@@H]2[C@@H]1CC2(C)C [BUDDLEDIN D]
EC50 (HT-29): 6.6 µg/mL (≈ 30.2 µM) | EC50 (P388): 6.3 µg/mL (≈ 28.9 µM) | EC50 (A549): 8.9 µg/mL (≈ 40.8 µM)

C=C1CC[C@H]2O[C@]2(C)[C@@H](O)C[C@@H]2[C@@H]1CC2(C)C [SUBEROSOL A]
EC50 (HT-29): > 50 µg/mL | EC50 (P388): 3.8 µg/mL (≈ 16.1 µM) | EC50 (A549): > 50 µg/mL

C=C1CC[C@H]2O[C@]2(C)[C@H](O)C[C@@H]2[C@@H]1CC2(C)C [SUBEROSOL B]
EC50 (HT-29): > 50 µg/mL | EC50 (P388): 7.4 µg/mL (≈ 31.3 µM) | EC50 (A549): > 50 µg/mL

C=C1CC/C=C(\C)[C@H](O)C[C@@H]2[C@@H]1CC2(C)C [SUBEROSOL C]
EC50 (HT-29): 2.3 µg/mL (≈ 10.4 µM) | EC50 (P388): 2.1 µg/mL (≈ 9.53 µM) | EC50 (A549): 5.6 µg/mL (≈ 25.4 µM)

C=C1CC/C=C(/C)[C@@H](O)C[C@@H]2[C@@H]1CC2(C)C [SUBEROSOL D]
EC50 (HT-29): 3.8 µg/mL (≈ 17.2 µM) | EC50 (P388): 3.3 µg/mL (≈ 15 µM) | EC50 (A549): 4.2 µg/mL (≈ 19.1 µM)
